The text below walks through data of ChEMBL document CHEMBL4190394, “Discovery of Novel Pazopanib-Based HDAC and VEGFR Dual Inhibitors Targeting Cancer Epigenetics and Angiogenesis Simultaneously” (J Med Chem, 2018).

Broadly, the IC50 is the midpoint of a concentration-inhibition curve. The term bioavailability denotes the share of a dose that reaches the circulation, judged against a reference dose that is usually intravenous. Read a low bioavailability as little systemic uptake. A word on the Tmax: it is the time at which the peak concentration occurs. A word on the MRT last: it is the average time that molecules of a dose stay in the body.

Data set [1] has as its target Vascular endothelial growth factor receptor 1 (Homo sapiens, UniProt P17948). The data set can be described thus: Inhibition of VEGFR-1 (unknown origin) after 40 mins by kinase-Glo assay. The procedure, abridged: (§1)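 Kinase-Glo luminescent assay run by a contract lab. Compound, kinase, substrate and ATP diluted in kinase buffer and incubated 40 min at room temperature. IC50 obtained by nonlinear regression of normalized dose–response.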
On the technique in general: Kinase-Glo measures the ATP left after a reaction by luminescence.

Data set [2] addresses Macrophage colony-stimulating factor 1 receptor (Homo sapiens, UniProt P07333). The data set can be described thus: Inhibition of C-fms (unknown origin) after 40 mins by kinase-Glo assay.
The test system of the next data set is AGS. The data set can be described thus: Antiproliferative activity against human AGS cells after 72 hrs by MTT assay. It is filed as functional, cell-based. For orientation: Formazan colour is commonly taken as a measure of viable cells.
In data set [3] the target is Vascular endothelial growth factor receptor 3 (Homo sapiens, UniProt P35916). The data set can be described thus: Inhibition of VEGFR-3 (unknown origin) after 40 mins by kinase-Glo assay.
Vascular endothelial growth factor receptor 3, sequence (P35916 whole entry): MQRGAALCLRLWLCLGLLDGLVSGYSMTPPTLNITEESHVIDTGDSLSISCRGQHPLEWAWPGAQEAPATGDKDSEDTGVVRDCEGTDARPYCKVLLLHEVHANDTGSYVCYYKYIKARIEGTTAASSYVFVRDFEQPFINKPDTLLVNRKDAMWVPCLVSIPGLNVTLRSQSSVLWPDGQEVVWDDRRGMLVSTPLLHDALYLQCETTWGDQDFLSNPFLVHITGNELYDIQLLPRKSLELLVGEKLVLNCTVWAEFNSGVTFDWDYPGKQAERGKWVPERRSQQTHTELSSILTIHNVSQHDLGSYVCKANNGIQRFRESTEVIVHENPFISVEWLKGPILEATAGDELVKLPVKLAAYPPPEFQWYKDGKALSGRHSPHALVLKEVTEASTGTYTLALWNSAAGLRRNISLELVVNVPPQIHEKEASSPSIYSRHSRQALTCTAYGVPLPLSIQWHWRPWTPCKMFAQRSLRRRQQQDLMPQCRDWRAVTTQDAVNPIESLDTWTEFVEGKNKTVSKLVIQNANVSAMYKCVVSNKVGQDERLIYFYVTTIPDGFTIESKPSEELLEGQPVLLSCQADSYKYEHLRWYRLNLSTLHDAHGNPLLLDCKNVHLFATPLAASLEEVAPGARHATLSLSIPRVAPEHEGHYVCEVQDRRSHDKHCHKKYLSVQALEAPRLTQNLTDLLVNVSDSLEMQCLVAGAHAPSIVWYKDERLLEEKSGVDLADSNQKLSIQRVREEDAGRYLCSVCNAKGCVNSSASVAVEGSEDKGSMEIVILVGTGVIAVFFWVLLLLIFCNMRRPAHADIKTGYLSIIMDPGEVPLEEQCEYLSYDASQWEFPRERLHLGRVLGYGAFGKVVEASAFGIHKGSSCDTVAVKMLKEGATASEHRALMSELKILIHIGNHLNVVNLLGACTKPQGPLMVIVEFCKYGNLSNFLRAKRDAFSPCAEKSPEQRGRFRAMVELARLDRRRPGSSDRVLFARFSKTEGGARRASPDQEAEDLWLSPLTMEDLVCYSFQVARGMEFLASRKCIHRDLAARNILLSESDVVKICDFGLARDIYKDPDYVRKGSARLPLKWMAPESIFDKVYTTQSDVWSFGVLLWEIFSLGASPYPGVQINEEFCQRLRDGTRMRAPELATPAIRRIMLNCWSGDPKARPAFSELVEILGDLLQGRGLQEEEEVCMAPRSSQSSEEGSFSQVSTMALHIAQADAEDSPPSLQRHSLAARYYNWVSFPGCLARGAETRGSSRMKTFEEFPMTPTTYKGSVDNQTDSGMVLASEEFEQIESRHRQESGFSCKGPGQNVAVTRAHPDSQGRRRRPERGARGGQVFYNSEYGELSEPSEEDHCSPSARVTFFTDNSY
A short description of data set [4]: Oral bioavailability in Sprague-Dawley rat at 10 mg/kg by LC-MS/MS analysis. It is filed as ADME, organism-based. The settings on record: in vivo. The method in brief: (§2)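 Sprague–Dawley rats (N = 6) dosed with the hydrochloride salt, 2 mg/kg IV or 10 mg/kg PO. Jugular vein blood drawn at set time points and kept on ice. Plasma separated by centrifugation, stored at -80 °C, and quantified by LC-MS/MS.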

The nature of data set [5]: Tmax in Sprague-Dawley rat at 2 mg/kg, iv by LC-MS/MS analysis. It is filed as ADME, organism-based. Conditions: in vivo. The method in brief: as §2
The next data set concerns the target Histone deacetylase 1 (Homo sapiens, UniProt Q13547). Put plainly: Inhibition of HDAC1 (unknown origin) using fluorogenic substrate preincubated for 5 mins followed by substrate addition measured after 30 mins by fluorescence-based assay.
The nature of data set [6]: MRT (0 to t) in Sprague-Dawley rat at 2 mg/kg, iv by LC-MS/MS analysis. It is filed as ADME, organism-based. The settings on record: in vivo. The procedure, abridged:
as §2

Data set [7] can be described thus: Tmax in Sprague-Dawley rat at 10 mg/kg, po by LC-MS/MS analysis. The format is ADME, organism-based. Conditions: in vivo. The procedure, abridged:
as §2

The next data set relates to ACHN. The data set can be described thus: Antiproliferative activity against human ACHN cells after 72 hrs by MTT assay. It is filed as functional, cell-based.
The next data set deals with HT-29. The data set can be described thus: Antiproliferative activity against human HT-29 cells after 72 hrs by MTT assay. It is filed as functional, cell-based. The settings on record: HT-29, 72 h.
For data set [8], the target named is Vascular endothelial growth factor receptor 2 (Homo sapiens, UniProt P35968). The data set can be described thus: Inhibition of VEGF-stimulated VEGFR2 phosphorylation in human HUVEC cells at 100 nM preincubated for 2 hrs followed by VEGF stimulation by Western blot analysis. It is filed as cell-based. The procedure, abridged: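 HUVECs pretreated 2 h with compound or DMSO, then stimulated with VEGF (50 ng/ml). Cells lysed in ice-cold RIPA and protein measured by BCA. Lysates run on SDS-PAGE and immunoblotted for phospho-VEGFR-2, with total VEGFR-2 as loading control. Detection by ECL.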
Vascular endothelial growth factor receptor 2, sequence (P35968 whole entry): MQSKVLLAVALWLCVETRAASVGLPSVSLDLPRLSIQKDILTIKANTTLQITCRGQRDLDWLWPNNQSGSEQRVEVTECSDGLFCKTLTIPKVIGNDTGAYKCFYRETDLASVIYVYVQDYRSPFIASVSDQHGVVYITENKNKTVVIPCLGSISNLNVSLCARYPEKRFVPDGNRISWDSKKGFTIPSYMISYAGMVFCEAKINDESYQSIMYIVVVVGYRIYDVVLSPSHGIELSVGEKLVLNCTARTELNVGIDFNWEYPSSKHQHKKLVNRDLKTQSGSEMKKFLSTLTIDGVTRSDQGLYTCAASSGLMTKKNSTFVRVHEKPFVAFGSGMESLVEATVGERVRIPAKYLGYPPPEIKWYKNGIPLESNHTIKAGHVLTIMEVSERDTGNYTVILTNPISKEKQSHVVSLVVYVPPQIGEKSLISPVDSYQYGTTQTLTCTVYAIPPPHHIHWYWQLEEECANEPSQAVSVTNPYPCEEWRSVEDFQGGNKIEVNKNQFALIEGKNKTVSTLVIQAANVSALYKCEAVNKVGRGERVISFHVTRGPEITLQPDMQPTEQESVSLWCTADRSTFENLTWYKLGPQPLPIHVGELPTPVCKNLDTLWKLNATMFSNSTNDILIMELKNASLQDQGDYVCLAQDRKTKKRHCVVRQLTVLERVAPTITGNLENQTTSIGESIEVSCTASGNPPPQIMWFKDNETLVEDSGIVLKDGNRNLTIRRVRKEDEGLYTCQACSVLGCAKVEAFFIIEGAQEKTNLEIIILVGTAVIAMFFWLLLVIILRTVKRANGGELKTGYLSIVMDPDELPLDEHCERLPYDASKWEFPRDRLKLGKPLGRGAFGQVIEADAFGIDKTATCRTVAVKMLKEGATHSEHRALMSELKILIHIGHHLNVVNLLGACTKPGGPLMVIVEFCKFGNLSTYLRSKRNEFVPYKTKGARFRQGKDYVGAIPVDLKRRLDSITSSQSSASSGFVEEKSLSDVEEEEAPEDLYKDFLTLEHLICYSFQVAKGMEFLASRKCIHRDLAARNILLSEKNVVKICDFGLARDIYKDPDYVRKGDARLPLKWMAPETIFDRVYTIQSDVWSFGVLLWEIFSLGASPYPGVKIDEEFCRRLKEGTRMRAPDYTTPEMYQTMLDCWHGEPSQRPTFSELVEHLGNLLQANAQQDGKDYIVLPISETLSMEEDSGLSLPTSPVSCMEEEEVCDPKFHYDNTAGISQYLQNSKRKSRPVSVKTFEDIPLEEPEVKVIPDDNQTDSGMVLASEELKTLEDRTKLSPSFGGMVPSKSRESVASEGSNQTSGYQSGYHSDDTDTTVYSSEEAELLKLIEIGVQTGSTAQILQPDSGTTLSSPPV
(In general: In western blotting, separated proteins are transferred to a membrane and probed.)

For data set [9], the target named is Platelet-derived growth factor receptor beta (Homo sapiens, UniProt P09619). The data set can be described thus: Inhibition of PDGFRbeta (unknown origin) after 40 mins by kinase-Glo assay. The procedure, abridged: as §1
The next data set has as its system KG-1. The data set can be described thus: Antiproliferative activity against human KG1 cells after 72 hrs by MTT assay. The settings on record: KG-1, 72 h. It is filed as functional, cell-based.

SMILES strings stand for the structures. Calls of active or inactive are those of the source. The rule behind the calls is not given here.

Vascular endothelial growth factor receptor 1, sequence (P17948 whole entry): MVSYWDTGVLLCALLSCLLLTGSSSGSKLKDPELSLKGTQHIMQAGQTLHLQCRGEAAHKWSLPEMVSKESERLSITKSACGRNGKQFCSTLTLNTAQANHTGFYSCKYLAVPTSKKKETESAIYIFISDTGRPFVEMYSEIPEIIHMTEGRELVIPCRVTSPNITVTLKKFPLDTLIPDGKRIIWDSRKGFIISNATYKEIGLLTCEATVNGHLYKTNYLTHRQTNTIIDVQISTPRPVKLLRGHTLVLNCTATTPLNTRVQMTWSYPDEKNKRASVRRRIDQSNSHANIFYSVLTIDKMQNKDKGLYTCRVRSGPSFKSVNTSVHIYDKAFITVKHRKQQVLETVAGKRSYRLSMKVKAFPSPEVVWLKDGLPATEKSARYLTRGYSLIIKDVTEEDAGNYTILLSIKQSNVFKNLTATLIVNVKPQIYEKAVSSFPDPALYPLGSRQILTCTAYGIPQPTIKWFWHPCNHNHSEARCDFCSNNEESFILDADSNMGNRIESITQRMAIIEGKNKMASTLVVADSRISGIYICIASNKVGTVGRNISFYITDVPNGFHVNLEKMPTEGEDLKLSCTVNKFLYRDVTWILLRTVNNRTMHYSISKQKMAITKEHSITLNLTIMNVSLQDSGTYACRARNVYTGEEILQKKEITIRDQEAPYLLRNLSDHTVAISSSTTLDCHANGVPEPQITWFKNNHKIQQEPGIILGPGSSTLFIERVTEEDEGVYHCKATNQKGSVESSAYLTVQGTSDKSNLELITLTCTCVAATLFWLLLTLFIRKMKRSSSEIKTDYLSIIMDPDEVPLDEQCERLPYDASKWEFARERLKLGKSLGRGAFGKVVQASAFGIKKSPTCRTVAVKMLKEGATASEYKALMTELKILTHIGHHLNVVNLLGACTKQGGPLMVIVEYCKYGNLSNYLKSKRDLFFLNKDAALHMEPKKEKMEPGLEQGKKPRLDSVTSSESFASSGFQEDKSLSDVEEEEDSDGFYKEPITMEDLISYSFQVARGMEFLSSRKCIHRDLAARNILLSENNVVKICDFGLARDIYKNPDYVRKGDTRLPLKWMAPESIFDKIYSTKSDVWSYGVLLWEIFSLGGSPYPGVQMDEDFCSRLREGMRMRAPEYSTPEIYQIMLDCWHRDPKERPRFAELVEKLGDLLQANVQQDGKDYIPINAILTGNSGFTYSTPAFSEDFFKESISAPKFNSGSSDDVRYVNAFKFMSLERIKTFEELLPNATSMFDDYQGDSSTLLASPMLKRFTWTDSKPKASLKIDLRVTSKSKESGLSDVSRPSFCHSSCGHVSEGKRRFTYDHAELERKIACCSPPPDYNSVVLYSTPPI
Histone deacetylase 1, sequence (Q13547 whole entry): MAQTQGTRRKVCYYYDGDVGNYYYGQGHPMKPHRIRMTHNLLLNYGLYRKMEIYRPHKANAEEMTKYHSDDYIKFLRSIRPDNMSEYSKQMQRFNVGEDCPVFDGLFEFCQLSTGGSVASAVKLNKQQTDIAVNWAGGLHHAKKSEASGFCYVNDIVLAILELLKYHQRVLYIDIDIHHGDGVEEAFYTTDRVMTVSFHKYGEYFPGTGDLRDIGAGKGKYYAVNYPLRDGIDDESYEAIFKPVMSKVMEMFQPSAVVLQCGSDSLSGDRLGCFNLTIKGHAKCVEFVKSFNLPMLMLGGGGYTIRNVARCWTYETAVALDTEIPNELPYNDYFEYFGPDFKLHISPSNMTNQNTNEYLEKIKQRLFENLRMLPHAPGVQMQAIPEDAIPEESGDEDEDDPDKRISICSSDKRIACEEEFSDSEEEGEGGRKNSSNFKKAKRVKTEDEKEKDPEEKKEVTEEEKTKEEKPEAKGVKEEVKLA

`Cc1c2ccc(N(C)c3ccnc(Nc4ccc(C(=O)Nc5ccccc5N)cc4)n3)cc2nn1C`: the half-inhibitory concentration (IC50) in data set [1] was 0.022 µM; in data set [2] it was 0.351 µM; in the data set on AGS, above 5 µM; in data set [3] it was 0.046 µM; against Histone deacetylase 1, 0.59 µM; in the data set on ACHN it was above 5 µM. Moreover, the results for the IC50 (in the data set with HT-29; in [9]; in the data set on KG-1) were 1.07 µM, 0.088 µM and 0.67 µM, respectively. In [4], the bioavailability stood at 72%. In addition, the time of peak concentration (Tmax) amounted to 4.8 min in data set [5] and 30 min in [7]. In data set [6], this compound returned an MRT last of 67.8 min. For the same compound, the inhibition entry in data set [8] is “Active”.
